# Compound activity deposited in PubChem BioAssay by several laboratories.
# SENP6 inh: SENP6 protease inhibitors, primary screen, biochemical, luminescence, uHTS; Sentrin-specific protease 6 (Homo sapiens), Q9GZR1; Recombinant SENP6 catalytic domain, aminoluciferin luminescence; inhibition, % at 10 µM; actives 1.8% (n = 330,000); AID 2599, 2010;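 active = inhibition above about 50% at the single tested dose, limit read from the data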
# SENP8 block-1: human SENP8 protease inhibitors, primary screen, biochemical, fluorescence, Nedd8 protein substrate, uHTS; inhibition, % at 20 µM; recombinant SENP8; actives 0.64% (n = 360,000); Sentrin-specific protease 8 (Homo sapiens), Q96LD8; in the data active = inhibition mostly above about 40%, no sharp cut-off; inactive = mostly below about 27%
# Target sequence (Q96LD8 whole entry, looked up): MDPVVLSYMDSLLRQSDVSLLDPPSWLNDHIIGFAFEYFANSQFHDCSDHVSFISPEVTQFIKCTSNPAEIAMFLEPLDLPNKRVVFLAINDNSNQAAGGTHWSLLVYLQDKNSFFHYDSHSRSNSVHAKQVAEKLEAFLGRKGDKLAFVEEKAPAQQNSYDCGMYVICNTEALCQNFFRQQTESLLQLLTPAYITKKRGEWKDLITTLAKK
# SENP1 FRET inh: human SENP1 catalytic domain inhibitors, primary screen, biochemical, FRET, uHTS. actives 0.21% (n = 360,000). recombinant SENP1 catalytic domain, CyPet-SUMO1-YPet FRET cleavage. inhibition, % at 10 µM. Sentrin-specific protease 1 (Homo sapiens), Q9P0U3;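 active = inhibition at least 30% at 10 µM, raw YFP signal under a set limit, fluorescence ratio 0.5 to 1.5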
# Target sequence (Q9P0U3 419-644 limits assumed): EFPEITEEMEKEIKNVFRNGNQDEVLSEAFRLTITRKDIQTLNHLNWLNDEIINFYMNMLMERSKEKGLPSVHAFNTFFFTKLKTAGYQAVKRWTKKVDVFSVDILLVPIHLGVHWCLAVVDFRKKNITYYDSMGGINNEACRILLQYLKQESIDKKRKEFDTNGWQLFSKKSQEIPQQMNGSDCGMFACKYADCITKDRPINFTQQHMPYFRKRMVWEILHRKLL
#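 material = recombinant human SENP1 catalytic domain, His6-tagged | quantity = 20 pM enzyme | reagent = 25 nM SUMO1 FRET substrate | compound dosing = 10 µM single point, 0.5% DMSO | timing = 50 min enzyme reaction, room temperature, light-protected | detection = FRET, CFP and YFP emission | control set = no-enzyme low, enzyme-DMSO high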
# SENP7 inh: SENP7 protease inhibitors, primary screen, biochemical, luminescence, uHTS. recombinant SENP7, Z-RLRGG-aminoluciferin luminescence, 40 min. Sentrin-specific protease 7 (Homo sapiens), Q9BQF6. actives 1.5% (n = 330,000). inhibition, % at 5 µM;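 active = inhibition above about 50% at the single test dose, limit read from the data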
# Platelet DG rel: inhibitors of platelet dense granule secretion, primary screen, cell-based, MLPCN, human platelets | human platelet-rich plasma, SFLLRN dense granule ATP release, luminescence | inhibition, %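 (compounds screened at 7.5 µM in platelet-rich plasma)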 | actives 0.22% (n = 300,000) | AID 1663, 2009;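 active = mean replicate score, as percent of positive control, at or above 50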
# SENP8 block-2: SENP8 protease inhibitors, primary screen, biochemical, luminescence; inhibition, % at 10 µM; actives 1.2% (n = 330,000); purified SENP8, Z-RLRGG-aminoluciferin cleavage; AID 2540, 2010; in the data active = inhibition above about 50%
# SENP8 conf: SENP8 protease inhibitors, retest, confirmation, biochemical, luminescence, single concentration; shares compounds with SENP7 inh; Recombinant SENP8, Z-RLRGG-aminoluciferin luminescence, 60 min; inhibition, % at 12.5 µM; actives 40% (n = 6,200); AID 488912, 2010;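 active = mean inhibition across replicates above about 50%, limit read from the data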
# SENP6 conf: SENP6 protease inhibitors, confirmation, biochemical, luminescence, single concentration. recombinant SENP6, Z-RLRGG-aminoluciferin luminescence. actives 58% (n = 6,200). AID 488915, 2010. inhibition, % at 12.5 µM. shares compounds with SENP7 inh
# SENP7 confirm: SENP7 protease inhibitors, retest, confirmation, biochemical, luminescence, single concentration. shares compounds with SENP7 inh. recombinant SENP7, Z-RLRGG-aminoluciferin luminescence, 40 min. inhibition, % at 12.5 µM. actives 69% (n = 6,200). AID 488917, 2010
# Casp3 select: caspase-3 protease inhibitors, confirmation, selectivity assay for SENP inhibitor project, biochemical, single concentration; shares compounds with SENP7 inh; purified caspase-3, Z-DEVD-aminoluciferin luminescence, 60 min; inhibition, % at 12.5 µM; actives 60% (n = 6,200); AID 488918, 2010;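 active = mean inhibition above about 50%, limit read from the data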
# Target sequence (P42574 28-227 limits assumed): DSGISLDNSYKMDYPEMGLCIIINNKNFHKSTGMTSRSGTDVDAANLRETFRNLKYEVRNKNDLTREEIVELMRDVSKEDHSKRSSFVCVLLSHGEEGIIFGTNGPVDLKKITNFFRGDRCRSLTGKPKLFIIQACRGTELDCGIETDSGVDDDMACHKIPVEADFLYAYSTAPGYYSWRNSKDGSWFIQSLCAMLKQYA
# Luc interf: luminescence interference (SENP counter-screen); shares compounds with SENP7 inh; Pre-incubated SENP8/Z-RLRGG-aminoluciferin, luciferase luminescence interference; inhibition, % at 12.5 µM; actives 39% (n = 6,200); AID 488919;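 active = mean inhibition above about 50% when retested at one dose, limit read from the data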
# Numbers stand for hits; . = inactive; / = no result given. Rows were chosen to be rich in hits. Some 2.6% of all compounds tested hit in one or more screens of this group.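 The calls were made as follows, unless noted: active = mean inhibition above about 50% in the one-dose retest (limit read from the data); inactive = the rest.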
SMILES,SENP6 inh,SENP8 block-1,SENP1 FRET inh,SENP7 inh,Platelet DG rel,SENP8 block-2,SENP8 conf,SENP6 conf,SENP7 confirm,Casp3 select,Luc interf
O=C1CN(C(=O)COC(=O)c2ccc([N+](=O)[O-])s2)c2ccccc2N1,53,.,.,.,/,65,.,85,.,.,.
Cc1cc2cc(CNS(=O)(=O)c3ccccc3)ccc2n1C,.,.,.,.,.,.,/,/,/,/,/
O=C1C(=O)N(Cc2ccccc2)C(=O)N1CCN1C(=O)c2ccccc2C1=O,.,.,.,.,.,.,/,/,/,/,/
N/C(=N\OC(=O)c1ccc(Cl)cc1)c1nonc1N,97,.,.,100,.,94,98,100,103,98,95
O=C(Nc1ccc(N2CCOCC2)cc1N1CCOCC1)c1ccccc1,.,.,.,.,/,.,/,/,/,/,/
CCn1c(SCc2ccccc2Cl)nc2ccccc21,59,.,.,.,.,.,.,.,71,.,.
COc1ccc(NC(=O)c2sc(SC)nc2N)cc1,.,.,.,51.5,.,.,.,.,74.4,63.7,52.0
Cc1ccccc1-c1noc(-c2cccs2)n1,85.5,.,.,84.5,.,77.6,.,83.5,94.2,60.6,.
Cc1ccc(-n2c(O)c(C=NCc3ccccn3)c3ccccc3c2=O)cc1C,.,.,.,.,.,.,/,/,/,/,/
Cc1ccc(/C=N/NC(=O)c2ccc3c(c2)OCCO3)s1,.,.,.,.,.,.,/,/,/,/,/
Oc1c(/C=N/c2ccccn2)sc2ccccc12,98,.,.,95,86,95,96,97,102,96,.
COc1cc(/C=C2\C(=O)N(c3ccc(S(N)(=O)=O)cc3)N=C2C)ccc1OC(=O)c1ccco1,76,57,.,70,.,.,.,.,.,.,.
S=c1nccc(-c2ccc3c(c2)CCO3)[nH]1,.,.,.,.,.,.,/,/,/,/,/
CCSc1nc(N)c2c3c(sc2n1)CCC3,.,.,.,.,.,.,/,/,/,/,/
O=C(Cn1ccccc1=S)c1ccc(Cl)c(Cl)c1,.,.,.,.,.,.,/,/,/,/,/
Cc1ccc2c(c1)c1c3n2CC(=C2C(=O)OC(C)(C)OC2=O)NC3CCC1 (centres undefined),.,.,.,.,.,.,/,/,/,/,/
Cc1cc2ccccn2c1C(=O)c1ccncc1,.,.,.,.,.,.,/,/,/,/,/
O=c1c2ccccc2nc2sc3ccccc3n12,78.7,.,.,87.4,/,74.3,57.6,56.5,69.7,72.5,.
NC(=O)c1ccsc1NC(=O)c1ccc(S(=O)(=O)N2CCCCC2)cc1,66.7,.,.,.,.,57.8,56.8,71.9,91.7,55.8,.
COc1ccc(-n2nc3ccccc3n2)cc1,.,.,.,.,.,.,/,/,/,/,/
COc1ccc(N2CCN(C(=S)Nc3cc(C)ccc3C)CC2)cc1,.,.,.,81.1,.,.,.,.,.,.,.
COC(=O)c1cc(C(=O)Nc2nc3ccccc3[nH]2)cc([N+](=O)[O-])c1,.,.,.,.,.,.,/,/,/,/,/
Cc1ccc2[nH]c(O)c(N=Nc3ccccc3C)c2c1,.,.,.,.,.,.,/,/,/,/,/
CSc1ncc(-c2ccccc2)cn1,.,.,.,.,.,.,/,/,/,/,/
O=C(N/N=C/c1cc([N+](=O)[O-])ccc1O)C1CC1,.,.,.,.,.,.,/,/,/,/,/
SMILES,SENP6 inh,SENP8 block-1,SENP1 FRET inh,SENP7 inh,Platelet DG rel,SENP8 block-2,SENP8 conf,SENP6 conf,SENP7 confirm,Casp3 select,Luc interf
CCOC(=O)N=Nc1c(O)n(CC)c2ccccc12,.,.,.,.,.,.,/,/,/,/,/
Cc1ncoc1C(=O)Nc1nccs1,.,.,.,.,.,.,/,/,/,/,/
O=C1NC(=S)S/C1=C/c1ccc(OC(=O)c2ccco2)cc1,76,.,.,.,.,.,.,.,.,.,.
CC(=O)Nc1ccc(Nc2cc(N3CCOCC3)c3nonc3c2[N+](=O)[O-])cc1,.,.,.,.,.,.,/,/,/,/,/
O=C(Nc1ccc2c(c1)OCO2)c1noc2c1CCCC2,87.5,.,.,81.2,.,78.2,85.4,86.1,98.5,90.6,.
COc1ccc2oc(=O)cc(C)c2c1,.,.,.,.,.,.,/,/,/,/,/
CCOc1ccc(CN2CCN(Cc3cn(CC)nc3C)CC2CCO)cc1 (centres undefined),.,.,.,.,.,.,/,/,/,/,/
Cc1cc(C)c(S(=O)(=O)/N=C2/C=C(SCC(=O)O)C(=O)c3ccccc32)cc1C,62,54,.,.,/,.,.,.,.,.,.
Cn1c(O)c(N=Nc2ccccc2)c2ccccc21,.,.,.,.,.,.,/,/,/,/,/
CCOc1cccc(C(=O)Nc2ccc(NC(=O)c3ccccc3)c(C)c2)c1,78.0,.,.,78.1,.,77.1,.,.,.,86.5,.
COc1cccc(C(=O)O/N=C(\N)c2ccncc2)c1,.,.,.,67.4,.,.,.,.,78.1,82.6,58.9
COc1cccc(NC(=O)COC(=O)c2c(C)nn(-c3ccccc3)c2C)c1,76,.,.,74,/,65,71,67,90,70,75
Cc1ccc(/C=C/C2=NN(C)C(=O)CC2)cc1,.,.,.,85.6,.,76.1,75.3,81.1,97.6,92.6,61.6
Cc1cccn2cc(-c3ccc(F)cc3)nc12,93,.,.,91,.,78,.,87,99,90,82
COc1ccc(-c2cc(=O)c3ccccc3[nH]2)cc1,.,.,.,.,.,.,/,/,/,/,/
